Test results published in ChEMBL document CHEMBL4428047 (J Med Chem, 2016).
Values after ≈ are worked out from the molar mass of the structure shown.

Legend:
[1] = Clearance in rat liver microsomes assessed as drug turnover level at 1 uM incubated for 30 mins in presence of NADPH; assay type: ADME, Microsome; details: read-out: CLH
Summary of the method: (§1)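 Parent compound at 1 µM incubated with liver microsomes (0.25 mg/mL) in 66.7 mM potassium phosphate with 1 mM NADPH, 37 °C, 30 min; % turnover measured by LC/MS.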

[2] = Clearance in human liver microsomes assessed as drug turnover level at 1 uM incubated for 30 mins in presence of NADPH; assay type: ADME, Microsome; details: read-out: CLH; summary of the method: as §1
[3] = Apparent permeability in LLC-PK1 cells by LC-MS method; assay type: ADME, cell-based, Sus scrofa; details: pig
Summary of the method: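 Passive permeability across LLCPK1 monolayers; apparent permeability (Papp) obtained by mass balance with LC/MS quantitation.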

[4] = Aqueous equilibrium solubility at room temperature after 72 hrs at pH 7.4 by HPLC; assay type: physicochemical; details: buffer
[5] = Oral bioavailability in Sprague-Dawley rat at 2 mg/kg by LC-MS method; assay type: ADME, organism-based; details: in vivo
[6] = Unbound clearance in Sprague-Dawley rat at 0.5 mg/kg, iv by LC-MS method; assay type: ADME, organism-based; details: in vivo
Summary of the method: (§2)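 Male Sprague-Dawley rats, two animals per study, dosed IV at 0.5 mg/kg as a solution in 100% DMSO. Unbound clearance calculated as total clearance divided by rat plasma fraction unbound (CLu = CL/fu).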

[7] = Clearance in Sprague-Dawley rat at 0.5 mg/kg, iv by LC-MS method; assay type: ADME, organism-based; details: in vivo; summary of the method: as §2

Compound | microsomal CLint at 1 µM [1] | microsomal CLint at 1 µM [2] | Papp [3] | solubility thermodynamic at 72 h [4] | bioavailability [5] | CL free [6] | clearance [7]
C[C@H](Nc1ncnc(N)c1C#N)c1nc2ccc(F)cc2c(-c2ccccn2)c1-c1ccccn1 | 16 µL/min/mg | 47 µL/min/mg | – | – | – | – | –
CNCCNC(=O)c1c(-c2ccccc2)c([C@H](C)Nc2ncnc(N)c2C#N)nc2ccc(F)cc12 | < 14 µL/min/mg | < 14 µL/min/mg | – | – | – | – | –
CNC(=O)c1c(-c2ccccn2)c([C@H](C)Nc2ncnc(N)c2C#N)nc2cccc(F)c12 | < 14 µL/min/mg | < 14 µL/min/mg | 8 ×10⁻⁶ cm/s | 200 µg/mL (≈ 452 µM) | 29% | 67 mL/min/kg | 11.7 mL/min/kg
C[C@H](Nc1ncnc(N)c1C#N)c1nc2ccc(F)cc2c(C(=O)N2CCS(=O)(=O)CC2)c1-c1ccccc1 | 78 µL/min/mg | 62 µL/min/mg | – | – | – | – | –
C[C@H](Nc1ncnc(N)c1C#N)c1nc2ccc(F)cc2c(C(=O)N2CCNCC2)c1-c1ccccc1 | 50 µL/min/mg | 82 µL/min/mg | – | – | – | 1000 mL/min/kg | 15 mL/min/kg
CC(C)NC(=O)c1c(-c2ccccc2)c([C@H](C)Nc2ncnc(N)c2C#N)nc2ccc(F)cc12 | < 14 µL/min/mg | 51 µL/min/mg | – | – | – | – | –
CCNC(=O)c1c(-c2ccccc2)c([C@H](C)Nc2ncnc(N)c2C#N)nc2ccc(F)cc12 | < 14 µL/min/mg | 22 µL/min/mg | – | – | – | – | –
CNC(=O)c1c(-c2ccccn2)c([C@H](C)Nc2ncnc(N)c2C#N)nc2ccc(F)cc12 | < 14 µL/min/mg | < 14 µL/min/mg | 14.6 ×10⁻⁶ cm/s | 200 µg/mL (≈ 452 µM) | 70% | 38.3 mL/min/kg | 8.33 mL/min/kg
CNC(=O)c1c(-c2ccccc2)c([C@H](C)Nc2ncnc(N)c2C#N)nc2ccc(F)cc12 | 15 µL/min/mg | < 14 µL/min/mg | – | – | – | 75 mL/min/kg | 8.33 mL/min/kg
CNCCNC(=O)c1c(-c2ccccn2)c([C@H](C)Nc2ncnc(N)c2C#N)nc2ccc(F)cc12 | < 14 µL/min/mg | 33 µL/min/mg | – | – | – | 468 mL/min/kg | 16.7 mL/min/kg
C[C@H](Nc1ncnc(N)c1C#N)c1nc2ccc(F)cc2c(C(=O)N2CC(O)C2)c1-c1ccccc1 | 49 µL/min/mg | 40 µL/min/mg | – | – | – | – | –
C[C@H](Nc1ncnc(N)c1C#N)c1nc2ccc(F)cc2c(C(N)=O)c1-c1ccccc1 | < 14 µL/min/mg | < 14 µL/min/mg | – | – | – | – | 10 mL/min/kg
C[C@H](Nc1ncnc(N)c1C#N)c1nc2ccc(F)cc2c(C(=O)N(C)C)c1-c1ccccc1 | 426 µL/min/mg | 198 µL/min/mg | – | – | – | – | –
CCNC(=O)c1c(-c2ccccn2)c([C@H](C)Nc2ncnc(N)c2C#N)nc2ccc(F)cc12 | < 14 µL/min/mg | < 14 µL/min/mg | – | – | – | 102 mL/min/kg | 3.33 mL/min/kg
CC(Nc1ncnc(N)c1C#N)c1nc2ccc(F)cc2c(C(=O)N2CCNCC2)c1-c1ccccn1 (racemic) | 17 µL/min/mg | 24 µL/min/mg | – | – | – | – | –
CC(Nc1ncnc(N)c1C#N)c1nc2ccc(F)cc2c(C(=O)N2CC(O)C2)c1-c1ccccn1 (racemic) | < 14 µL/min/mg | < 14 µL/min/mg | – | – | – | – | –
C[C@H](Nc1ncnc2[nH]cnc12)c1cc2ccc(F)cc2nc1-c1ccccn1 [AMG-319] | < 14 µL/min/mg | < 14 µL/min/mg | 30 ×10⁻⁶ cm/s | > 200 µg/mL | 54% | 45 mL/min/kg | 5 mL/min/kg
